# Hits are enriched below; roughly 1.9% of the tested compounds scored in any of these assays.
# Calb FLC: C. albicans growth inhibition with fluconazole, primary screen, CaCi-2 strain, Alamar Blue fluorescence. C. albicans CaCi-2 (fluconazole-resistant clinical isolate) + fluconazole, 48 h. growth inhibition, % (concentration not given with the values). 0.57% of 300,000 active. AID 1979, 2009;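 active = growth inhibition above about 58% in most replicates, limit read from the data, passing the limit was not always enough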;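 note: all wells also contain fluconazole at 8 µg/ml as a sub-toxic cotreatment; 0% = median of DMSO wells and 100% = median of geldanamycin control wells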
# HIF act: HIF pathway transcriptional activators, primary screen, cell-based, U2OS HRE-luciferase, luminescence; U2OS HRE-luciferase reporter; normalized: DMSO 0%, desferrioxamine 100%; activation, % at 7.5 µM (by protocol); 0.32% of 300,000 active;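 active = mean activation of at least 10% of the iron chelator positive control signal, with at least half of replicates also reaching 10%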
# FXN GAA850 act: FXN promoter activators, primary screen, cell-based, luciferase luminescence, HEK293 lucGAA850; 0.56% of 360,000 active; AID 540364, 2011; activation, % at 6 µM; HEK293 lucGAA850 FXN promoter luciferase reporter, 24 h; percent of 10 µM SAHA response;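 active = activation above the average of all compounds screened plus 3 SD, cutoff fixed separately per campaign, cut at about 7.5% in these data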;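 note: 0% = DMSO wells and 100% = 10 µM SAHA wells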
# Neddylation inh: inhibitors of cullin neddylation, primary screen, biochemical, TR-FRET, uHTS, NAE and Ubc12; 0.58% of 360,000 active; inhibition, % at 25 µM; AID 651699, 2012; NEDD8-conjugating enzyme Ubc12 (Homo sapiens) + NEDD8-activating enzyme E1 regulatory …; in the data active = inhibition above about 36%
# procasp3 activ: activators of human procaspase-3 D3A mutant, primary screen, biochemical, absorbance, PC-3 D3A mutant, single concentration; Caspase-3 (Homo sapiens), P42574; recombinant procaspase-3 D3A, Ac-DEVD-pNA absorbance 405 nm; activation, % at 8.5 µM; 0.11% of 330,000 active;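 active = activation above the mean of all tested compounds plus 3 SD, cut at about 21% in these data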;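 note: 0% = DMSO alone and 100% = DMSO wells spiked with extra 5 µM PC-3 D3A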
# Target sequence (P42574 whole entry D9A/D28A/D175A): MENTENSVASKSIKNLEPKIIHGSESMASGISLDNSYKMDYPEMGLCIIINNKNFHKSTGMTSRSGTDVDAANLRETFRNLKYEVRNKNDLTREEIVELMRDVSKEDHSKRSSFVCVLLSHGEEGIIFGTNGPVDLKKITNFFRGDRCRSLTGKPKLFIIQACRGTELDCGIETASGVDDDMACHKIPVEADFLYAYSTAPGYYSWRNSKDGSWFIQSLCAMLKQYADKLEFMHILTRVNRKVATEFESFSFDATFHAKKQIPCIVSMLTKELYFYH
#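 Test system: Procaspase-3 D3A mutant; medium: Zinc-free HEPES/NaCl buffer with 0.01% Triton X-100 at pH 7.4; reagent: DEVD-pNA substrate; doses: one concentration, 8.5 µM nominal, 0.8% DMSO; times: 1 h preincubation plus 2 h reaction at 25 °C; signal: Epi-absorbance at 405 nm of released p-nitroaniline, 0 and 120 min; replicates: singlicate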
# proCasp7 act: procaspase-7 activators, primary screen, counter-screen for procaspase-3 activator project, biochemical, absorbance, HTS, human; Caspase-7 (Homo sapiens), P55210; recombinant procaspase-7, Ac-DEVD-pNA absorbance 405 nm; D23A/D198A/D206A triple mutant, cannot self-cleave; scale: DMSO 0, 5 µM enzyme 100; activation, % at 8.5 µM; 0.093% of 330,000 active;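 active = percent activation above the screen-wide mean plus 3 SD, cut at about 25% in these data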
# Target sequence (P55210 whole entry D23A/D198A/D206A): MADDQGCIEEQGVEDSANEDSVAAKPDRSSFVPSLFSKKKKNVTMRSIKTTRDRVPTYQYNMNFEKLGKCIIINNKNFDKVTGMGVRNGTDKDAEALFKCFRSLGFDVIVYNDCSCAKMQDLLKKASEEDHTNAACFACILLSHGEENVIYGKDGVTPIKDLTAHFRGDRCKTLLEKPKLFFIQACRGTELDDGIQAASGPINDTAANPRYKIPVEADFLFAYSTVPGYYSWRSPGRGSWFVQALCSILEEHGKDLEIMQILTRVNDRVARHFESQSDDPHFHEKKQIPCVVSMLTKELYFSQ
#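 signal = Epi-absorbance of released pNA at 405 nm, two timepoints | assay system = Uncleavable procaspase-7 mutant enzyme | reagent = Ac-DEVD-pNA substrate, 400 µM as added | times = 1 h enzyme–compound preincubation and 2 h substrate reaction, both 25 °C | benchmarks = low DMSO alone, high DMSO plus 5 µM PC-7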
# PC3 dual counter: procaspase-3 activators, counter-screen for dual procaspase-3/7 activator project, biochemical, absorbance, PC-3 D3A mutant, human. shares compounds with proCasp7 act. recombinant PC-3 D3A, Ac-DEVD-pNA absorbance 405 nm; aspartates 9, 28, 175 changed to alanine; 100% = enzyme control. activation, % at 8.5 µM. 290 tested, under 10 active. AID 493114, 2011;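 active = mean percent activation across triplicates above a set limit taken from the earlier primary procaspase-3 screen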;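 note: 0% = DMSO wells and 100% = DMSO wells with 5 µM added PC-3 D3A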
# Procasp7 act: activation of procaspase-7 enzyme – biochemical, absorbance, human, dual procaspase-3/-7 activator project, confirmation; recombinant procaspase-7, Ac-DEVD-pNA absorbance 405 nm; D23A/D198A/D206A mutant that cannot self-cleave; AID 493115, 2011; 290 tested, under 10 active; shares compounds with proCasp7 act; activation, % at 8.5 µM;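 active = mean activation above a set limit carried over from the earlier primary screen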;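 note: 0% = DMSO only and 100% = DMSO with added 5 µM PC-7 enzyme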
# GAA30 FXN cntr: GAA30 FXN promoter activators, confirmation, counter-screen for GAA850 frataxin promoter activator project, cell-based, luminescence, HEK293, lucGAA30, triplicate | activation, % at 6 µM | 66% of 1,900 active | HEK293 lucGAA30 FXN promoter luciferase, 24 h; DMSO = 0%, 5 µM ipriflavone = 100% | shares compounds with FXN GAA850 act;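 active = mean activation above the mean of solvent-only control wells plus 3 SD, cut at about 22% in these data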;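 note: counterscreen of GAA850 promoter hits where activity marks nonselective or luminescence artifacts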
# GAA850 confirm: FXN GAA850 promoter activators in reporter cells, confirmation, cell-based, luminescence, HEK293 lucGAA850, triplicate. shares compounds with FXN GAA850 act. HEK293 lucGAA850 FXN promoter luciferase reporter, 24 h; 100% = activation by SAHA. activation, % at 6 µM. 86% of 1,900 active. AID 588351, 2011;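 active = mean activation above a set limit taken from the primary screen, cut at about 8% in these data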;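 note: 0% = DMSO wells and 100% = 10 µM SAHA wells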
# Neddyl inh conf: blockade of NEDD8 conjugation to cullin – biochemical, TR-FRET, single concentration, confirmation | calls only at 25 µM | AID 652217, 2013 | shares compounds with Neddylation inh | 13% of 1,800 active | TR-FRET cullin neddylation biochemical assay; in the data active = inhibition above about 40%;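 note: neddylation substrate is the cullin 1 ring ligase complex with SKP2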
# Active calls of the source: *; nt = no result shown; + = active, no number.
SMILES,Calb FLC,HIF act,FXN GAA850 act,Neddylation inh,procasp3 activ,proCasp7 act,PC3 dual counter,Procasp7 act,others
N#Cc1c(N)n(C2CCCCC2)c2nc3ccccc3nc12,1,-1,8.1*,nt,13,62*,-29,-36,GAA30 FXN cntr=4;GAA850 confirm=18*
Nc1ccccc1-c1nc2ccccc2c(=O)o1,-5,-32,0,nt,27*,34*,-30,-36,
Clc1ccc(-c2nc3ccc(Br)cn3c2Cc2ccsc2)cc1,nt,nt,nt,-40,nt,nt,nt,nt,
COc1ccc(-c2oc3ccccc3c(=O)c2OC(C)=O)cc1,45,5,7,nt,-7,-10,nt,nt,
Cc1cc(/C=C2\C(=N)N3N=C(CC(=O)N4CCOCC4)SC3=NC2=O)c(C)n1Cc1ccccc1,35,0,0,4,5,2,nt,nt,
COc1ccc(C2C3=C(CC(C)(C)CC3=O)Nc3c2c(=O)[nH]c(=O)n3Cc2ccccc2)cc1 (stereo not drawn),-1,0,-3,nt,12,29*,-30,-34,
CCCCC1(COC(=O)CCC(=O)O)C(=O)N(c2ccccc2)N(c2ccccc2)C1=O,nt,nt,0,11,1,5,nt,nt,
Cc1cc2c(c(=O)n1C)C(Cc1ccccc1)C(C#N)=C(N)O2 (stereo not drawn),-3,0,3,nt,38*,47*,-27,-35,
Brc1ccc(Nc2nc(-c3cccnc3)cs2)cc1,-17,5,7,0,1,5,nt,nt,
COc1cccc(N(C(=O)c2snc(C(N)=O)c2N)C(C(=O)NCc2ccccc2)c2ccc(O)cc2)c1 (stereo not drawn),15,0,-3,52*,33*,79*,-4,-11,Neddyl inh conf=+
CC(C)C[C@H]1CN([C@@H](Cc2ccccc2)CN2CCC[C@H]2CN2C(=O)C(=O)NC[C@@H]2Cc2ccc(O)cc2)C(=O)C(=O)N1CC1CCCCCC1,nt,nt,nt,-7,nt,nt,nt,nt,
CC(C)OC(=O)c1sc2nc(-c3ccccc3)ccc2c1N,13,0,-10,nt,8,34*,-28,-35,
C=CCN=c1scc(C)n1/N=C/c1ccc(O)c(O)c1,-20,3,10*,7,-23,-36,nt,nt,GAA30 FXN cntr=63*;GAA850 confirm=28*
O=C(N/N=C/c1ccc2c(c1)OCO2)C(=O)Nc1ccccc1Cl,-5,nt,0,17,nt,nt,nt,nt,
COCCN1CCN(c2c(C)c(C)nc3cc(-c4cccc(OC)c4)nn23)CC1,14,2,10*,24,-5,3,nt,nt,GAA30 FXN cntr=72*;GAA850 confirm=20*
CCOC(=O)C1(C)CCN1C(=O)c1oc2ccccc2c1C (stereo not drawn),nt,nt,0,-6,nt,nt,nt,nt,
O=C(COc1ccc(Br)cc1)NNC(=O)Cc1ccc(S(=O)(=O)N2CCOCC2)s1,nt,nt,2,12,nt,nt,nt,nt,
COc1ccc2nc(/N=C(\N)NC(=O)C(C)(C)C)nc(C)c2c1,-1,3,4,nt,0,-5,nt,nt,
CCCN(CC(=O)Nc1ccc(Cl)cc1Cl)C(=O)/C=C/c1cc(OC)ccc1OC,16,0,0,nt,13,37*,-8,-7,
C=CCNC(=S)N/N=C/c1ccc(N(CC)Cc2ccccc2)cc1,24,0,3,56*,24*,37*,-19,-14,
CCOC(=O)C1=C(C)NC(C)=C(C(=O)OCC)C1/C=C/c1ccccc1OC,-10,-1,1,nt,15,29*,-28,-23,
CNC(=O)c1sc2nc(-c3ccc(OC)cc3)cn2c1C,-3,2,5,5,-6,-4,nt,nt,
Cc1c(O)ccc2c(CN3CCN(CCO)CC3)cc(=O)oc12,1,nt,-1,nt,19,19,nt,nt,
CCN1C(=O)[C@H]2[C@@H](c3ccc(C)cc3)N3C(=O)N(c4cccc(Cl)c4)C(=O)[C@@]3(CC(C)C)[C@H]2C1=O,5,0,17*,-7,-6,-2,nt,nt,GAA30 FXN cntr=26*;GAA850 confirm=12*
Cc1ccc(NC(=S)N/N=C/c2ccc([N+](=O)[O-])s2)cc1,4,4,11*,2,-14,-8,nt,nt,GAA30 FXN cntr=-97;GAA850 confirm=-29
CCCc1ccc(C(=O)NNC(=O)c2ccc(Br)cc2)cc1,16,1,2,0,3,-1,nt,nt,
Cc1nnc(NC(=O)c2c(-c3ccccc3)noc2C)s1,36,0,-3,-2,5,26*,1,-1,
CCNC(=O)C1(C)CCN(Cc2ccc(-c3ccccc3)cc2)C1 (stereo not drawn),nt,nt,-1,-2,nt,nt,nt,nt,
COc1ccc(-c2cc(C(=O)OCC(=O)NC(C)C)c3ccccc3n2)cc1,0,1,-1,nt,38*,27*,-17,-12,

# High-throughput results from PubChem BioAssay.
